# Screens: PubChem, several laboratories
# The list is not random: actives were taken first. Their share in the collection is about 5.1%.
# M1 antag – blocks the rat M1 muscarinic receptor response to acetylcholine | P08482 | CHO-M1 cells, Fluo-4 calcium, ACh EC80 antagonist mode; stronger effect = lower value | B-score at 10 µM | 64,000 tested, 3.4% active;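 active means calcium fluorescence response, raw or row-and-column corrected B-score, differing from the plate sample mean either way at a set confidence level, mostly lower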
# BAP1 inh – human BAP1 deubiquitinase inhibition | Q92560 | recombinant BAP1, Ub-AMC hydrolysis fluorescence kinetic; stronger effect = lower value | calls only at 20 µM | 72,000 tested, 0.48% active;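 active means activity remaining at or below 50% of control, provided the compound also passes the data quality filters; inactive means the rest, including low values that fail the filters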;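 further: 100% = DMSO wells rate and 0% = substrate alone blank rate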
# Target sequence (Q92560 whole entry, looked up): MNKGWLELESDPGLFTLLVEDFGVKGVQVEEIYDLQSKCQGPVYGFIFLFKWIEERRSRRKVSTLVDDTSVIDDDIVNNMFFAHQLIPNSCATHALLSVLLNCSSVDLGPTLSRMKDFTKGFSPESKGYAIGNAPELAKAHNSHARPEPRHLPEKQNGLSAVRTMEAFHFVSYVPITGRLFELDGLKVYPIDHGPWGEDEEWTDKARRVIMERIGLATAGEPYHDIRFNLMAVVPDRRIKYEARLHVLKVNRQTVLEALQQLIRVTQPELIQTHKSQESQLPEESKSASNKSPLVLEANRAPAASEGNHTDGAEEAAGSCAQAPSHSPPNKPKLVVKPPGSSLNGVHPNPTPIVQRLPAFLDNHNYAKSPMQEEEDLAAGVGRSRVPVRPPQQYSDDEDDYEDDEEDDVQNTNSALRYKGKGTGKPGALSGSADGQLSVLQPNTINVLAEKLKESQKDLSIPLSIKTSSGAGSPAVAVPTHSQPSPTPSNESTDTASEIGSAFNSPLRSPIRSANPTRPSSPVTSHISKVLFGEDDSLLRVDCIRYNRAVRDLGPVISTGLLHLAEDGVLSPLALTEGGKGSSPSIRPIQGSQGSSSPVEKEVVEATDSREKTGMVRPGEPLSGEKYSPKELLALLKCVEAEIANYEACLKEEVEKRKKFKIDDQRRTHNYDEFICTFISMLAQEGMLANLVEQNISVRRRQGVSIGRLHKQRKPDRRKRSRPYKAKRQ
# Hsp90 inh – displaces geldanamycin probe from tumor Hsp90; AID 429; inhibition, % at 30 µM; 64,000 tested, 0.35% active; NCI-N417 lysate Hsp90, Cy3B-geldanamycin FP displacement;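 active means inhibition above 50%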;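 further: 0% = tracer plus lysate wells and 100% = tracer alone without lysate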
# M1 ag – M1 muscarinic receptor agonism | CHO-M1 cells, Fluo-4 calcium fluorescence, agonist mode; stronger effect = higher value | B-score at 10 µM | 64,000 tested, 3% active | AID 626;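 active means fluorescence rise, raw or as B-score row- and column-corrected plate score, outside the 99.7% band of its plate's samples, either direction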
# Ecoli tolC – E. coli tolC mutant growth inhibition. 65,000 tested, 2.2% active. growth inhibition, % at 10 µM (by protocol). E. coli BW25113 tolC mutant growth, OD615. AID 573;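 active means growth inhibition at or above a cutoff equal to the mean over every tested compound plus 3 SD, cut at about 60% in these data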;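 further: growth measured after 20 h incubation at 37 °C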
#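 test system = E. coli BW25113 ΔtolC::kan bacteria | medium = LB with kanamycin 50 µg/mL | signal = OD at 615 nm | schedule = 37 °C, 20 h exposure | evaluation = % inhibition of E. coli growth | compound dosing = one dose of 10 µM final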
# E coli WT exp – growth inhibitors of E. coli BW25113 wild type; AID 710; OD600 absorbance; growth inhibition, % at 100 µM; 98,000 tested, 0.15% active;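 active means growth inhibition above about 50% at one test dose, limit read from the data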;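 further: growth measured after 20 h incubation at 37 °C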
# M1 antag confirm – M1 muscarinic receptor (rat) antagonism, confirmed; shares compounds with M1 antag; CHO-M1 cells, Fluo-4 calcium, ACh EC80 antagonism; stronger effect = lower value; calcium response (max-min fluorescence) at 10 µM; 1,700 tested, 43% active; AID 677;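 active means calcium response below the same-plate mean of wells given acetylcholine alone at its 80%-effect dose, minus 3 SD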;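 further: raw fluorescence intensity difference in arbitrary instrument units and not normalized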
# mGluR4 antag – selectivity test for M1 antagonists: human mGluR4 receptor; shares compounds with M1 antag; CHO-mGluR4 calcium flux, Fluo-4 fluorescence, glutamate EC80; stronger effect = lower value; AID 678; fluorescence response (max-min) at 10 µM; 1,700 tested, 0.9% active;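 active means fluorescence response below the plate's average for near-maximal glutamate wells, less 3 SD of those wells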;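 further: raw unnormalized fluorescence span taken in the window right after glutamate addition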
# Active calls of the source: *; i = inactive; · = not tested or not shown.
SMILES,M1 antag,BAP1 inh,Hsp90 inh,M1 ag,Ecoli tolC,E coli WT exp,M1 antag confirm,mGluR4 antag
COC(=O)c1c(NC(=O)CSc2nnc(Cn3nnc4ccccc43)n2C)sc(C)c1C,-2.4*,i,-2,1.3,-12,-5,430*,255
CCOC(=O)/C(C(N)=NCC(C)C)=C(/O)c1ccccc1,·,·,·,·,·,10,·,·
COc1cc2c(=O)n(Cc3ccccc3)c(=O)n(CC(=O)C(C)(C)C)c2cc1OC,-2.1*,·,·,0.37,4,·,450,210
Cc1ccc(S(=O)(=O)Nc2cccnc2)cc1,·,·,·,·,·,8,·,·
CN1/C(=C\C(=O)c2cccs2)Sc2ccccc21,-6.5*,i,-6,-1.1,68*,3,545,179
COc1ccc(CCn2nnnc2C(c2ccc(Cl)cc2)N2CCN(C)CC2)cc1OC (stereo not given),-3.1*,i,-4,0.047,-22,6,630,258
CCn1cc(C(=O)NCc2ccco2)c(=O)c2cc(S(=O)(=O)N3CCCCCC3)ccc21,0.61,i,2,0.51,23,-6,·,·
Cc1cc(C(=O)NCCCn2ccnc2)sc1-c1ccccc1,-3.3*,i,-21,-1.3,19,24,616,211
O=C(CN1C(=O)c2ccccc2C1=O)NCCCc1ccccc1,·,i,·,·,·,·,·,·
C=C(C)C(C)(C#CCN1CCCC1)OC(C)=O (stereo not given),-1.5*,i,-1,-1.3,0,6,526*,182
O=c1oc2c(-c3ccc(F)cc3)cc(O)cc2s1,·,i,·,·,·,·,·,·
O=C(Nc1ccc(I)cc1)c1ccc(C(=O)Nc2ccc(I)cc2)cc1,·,i,·,·,·,·,·,·
Cc1oc(-c2cccc(Cl)c2)nc1CN1CCCC(C(=O)NC(C)c2ccc3c(c2)OCCO3)C1 (stereo not given),-0.94*,i,-2,1.3,12,-1,509,244
COC(=O)c1ccc(CSc2nc(C)nc3c2c(=O)n(C)c(=O)n3C)o1,-2*,i,0,-0.098,-4,-4,500*,242
CCCCCCN1C(=O)C(O)=C(C(C)=O)C1c1ccccc1Cl (stereo not given),·,i,·,·,·,·,·,·
CCCCNC(=O)N1CCOCCOCCN(C(=O)NCCCC)CCOCC1,-2.3*,i,-2,0.059,8,3,589,244
CCN1CCc2c(sc(NC(=O)c3ccc(S(=O)(=O)N4CCOCC4)cc3)c2C(N)=O)C1,-0.34,i,-9,0.8,-10,-7,·,·
O=C1CC(c2ccc(Cl)cc2)CC(O)=C1C=NCCN1CCNCC1 (stereo not given),-5.3*,·,·,-0.58,4,2,512*,184
c1cc2c3c(cccc3c1)C(N1CCCCC1)=N2,-6.8*,i,0,1.3,-12,15,224*,247
COc1ccc(Cc2nc3ccc(S(N)(=O)=O)cc3[nH]2)cc1OC,-2.9*,i,2,0.42,5,-1,580,225
CC1(C)Cc2c(sc3c2C2=NCCN2C=N3)CS1,-5.4*,i,-7,-0.36,-6,2,411*,254
CCSC1=C(C#N)C2(CCCCC2)C(C#N)=C(N)N1,-2.7*,i,-5,-0.91,14,10,505,212
Cc1ccc(S(=O)(=O)N2CCC(C(=O)NCCN3CCCCCC3)CC2)cc1,-3.5*,i,2,-0.47,-19,0,527*,217
Cc1c(C(=O)Nc2ccc(F)cc2)oc2ccc(S(=O)(=O)N3CCCC3)cc12,0.61,i,-2,0.26,-7,·,·,·
O=C(OCCCN1CCCCC1)c1ccc(O)cc1,0.49,i,-11,0.36,-11,2,·,·
SMILES,M1 antag,BAP1 inh,Hsp90 inh,M1 ag,Ecoli tolC,E coli WT exp,M1 antag confirm,mGluR4 antag
Oc1ccccc1-c1nc(NCCN2CCOCC2)c2ccccc2n1,-2.8*,i,0,6.9,13,13,614,157
O=C1c2ccccc2CN1CCNS(=O)(=O)c1ccc(Cl)cc1,-1.8*,i,-2,-0.063,-4,4,674,261
O=C(Cn1ncc2ccccc21)N1CCc2ccccc21,-2.3*,i,-3,0.057,-3,10,693,252
Cc1ccc(NC(=O)NC(=O)CN2C(=O)NC3(CCCCCCC3)C2=O)c(C)c1,-2.2*,i,-2,-0.12,35,3,588,164
CC(C)(C)c1ccccc1OCC(=O)Nc1ncn[nH]1,1.4,i,0,-1.3,-16,-8,·,·
CCOC(=O)c1c(C)[nH]c(C)c1C(=O)CSc1nnnn1-c1ccccc1,0.29,i,-1,-0.86,4,-6,·,·
O=C(Cn1cnc2sc(-c3ccccc3)cc2c1=O)NCc1ccccc1,·,·,·,·,·,-3,·,·
CCOC(=O)C1=NNC2C(=O)N(c3ccccc3Cl)C(=O)C12 (stereo not given),·,i,·,·,·,·,·,·
CC(=O)N1CC=C2C(C#N)=C(N)C(C#N)(C#N)[C@H](c3ccoc3)[C@H]2C1,-1.4,i,-3,4.7,8,3,·,·
Cc1nc2ccccc2c(=O)n1CCN1CCOCC1,·,·,·,·,·,7,·,·
CCOc1c(NC(=O)c2ccc([N+](=O)[O-])cc2)cc(NC(=O)c2ccc([N+](=O)[O-])cc2)cc1C(N)=O,·,i,·,·,·,·,·,·
Cn1c(=O)[nH]c(=O)c2c1nc(SCCN1CCCCC1)n2Cc1ccccc1,-3.8*,i,2,0.0092,-13,4,530*,205
COc1cccc(OCC(O)CN2CCC(Cc3ccccc3)CC2)c1 (stereo not given),-2.2*,i,0,-1,-1,-5,347*,219
CCS(=O)(=O)N1CCC(C(=O)NCCN2CCN(Cc3ccccc3)CC2)CC1,-3.4*,i,-1,-0.078,-18,-6,519,201
Cc1noc(C)c1S(=O)(=O)N1CCC(C(=O)NCCN2CCC(C)CC2)CC1,-4.3*,i,-6,1.2,-7,1,437,198
CC(C)(C)NC(=O)Cn1c(=O)oc2cc(S(=O)(=O)N3CCc4ccccc43)ccc21,-2.4*,i,-3,-0.089,9,4,588,245
O=C(CCNC(=O)c1ccc(Br)o1)NCc1ccccn1,-7.7*,i,-2,0.074,-18,13,648,144*
O=C1c2cccnc2C(=O)N1CO,-2.4*,i,-3,-0.78,-4,2,581,216
CC(NC(=O)CSc1ncnc2nc[nH]c12)c1ccccc1 (stereo not given),-3.8*,·,·,0.39,-14,3,667,259
COc1cccc(C2=CC(c3cccc(OC)c3OC)n3nnnc3N2)c1 (stereo not given),-0.72,i,-1,-1.4,17,-3,·,·
